Yeast lifespan up = compounds extending yeast replicative lifespan, primary screen, S. cerevisiae, OD615. S. cerevisiae growth with nicotinamide; deaD strain in restrictive glucose medium. inhibition of the nicotinamide effect, % at 10 µM. hit rate 0.68% among 130,000;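 active means inhibition above a set limit, placed 3 SD over the median of all compounds, cut at about 26% in these data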
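Buffer or medium: CSMM-D glucose medium, restrictive; test system: modified budding yeast, DeaD strain; compound: single dose 10 µM compound, 0.25% DMSO; schedule: culture preincubation 4 h, compound exposure 48 h, both 30 °C; detection: optical density (absorbance) at 615 nm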
hDAT+cocaine = changed hDAT dopamine uptake under cocaine IC80, either direction, primary screen, cocaine antagonist project, cell-based, LLC-PK1 hDAT, [14C]-dopamine uptake, MLSMR; B-score at 10 µM; LLC-PK1 hDAT cells, [14C]-dopamine uptake with cocaine IC80; actives deviate in either direction; hit rate 1.3% among 110,000; Sodium-dependent dopamine transporter (Homo sapiens), Q01959;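 active means Z score or B-score, a plate-position-corrected score, falls beyond the plate's 99.7% confidence bounds, in either direction; inactive means both scores lie inside the 99.7% bounds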
Target sequence (Q01959 whole entry, looked up): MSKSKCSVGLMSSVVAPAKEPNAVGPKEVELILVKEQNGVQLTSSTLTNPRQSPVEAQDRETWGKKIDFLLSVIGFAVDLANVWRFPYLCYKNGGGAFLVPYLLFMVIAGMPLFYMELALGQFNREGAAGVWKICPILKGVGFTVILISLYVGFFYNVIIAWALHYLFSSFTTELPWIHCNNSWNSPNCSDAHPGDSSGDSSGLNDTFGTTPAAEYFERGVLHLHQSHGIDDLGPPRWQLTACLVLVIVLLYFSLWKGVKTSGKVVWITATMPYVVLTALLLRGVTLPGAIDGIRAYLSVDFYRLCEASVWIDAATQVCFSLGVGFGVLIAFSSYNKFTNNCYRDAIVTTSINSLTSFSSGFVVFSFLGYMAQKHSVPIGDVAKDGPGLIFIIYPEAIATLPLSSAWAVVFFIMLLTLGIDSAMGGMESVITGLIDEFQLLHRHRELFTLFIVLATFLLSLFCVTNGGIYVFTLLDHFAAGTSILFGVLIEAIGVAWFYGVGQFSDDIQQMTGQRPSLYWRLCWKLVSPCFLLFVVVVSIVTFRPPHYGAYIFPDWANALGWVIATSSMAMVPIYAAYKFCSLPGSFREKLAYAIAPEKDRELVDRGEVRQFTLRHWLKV
RAM inhibit = inhibitors of the yeast RAM network, primary screen, dse1pr::URA3 reporter, 5-FOA selection. AID 868, 2007. hit rate 1.8% among 190,000. S. cerevisiae dse1pr::URA3 reporter, 5-FOA growth OD615, 2 d; analog-sensitive cbk1-as2 kinase mutant strain. inhibition, % at 50 µM;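 active means inhibition above a set limit, 3 SD over mean compound inhibition, cut at about 8.4% in these data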;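 further: inhibition rescues growth on 5-FOA so higher OD means more RAM inhibition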
Measles CPE = compounds protecting cells from measles virus cytopathic effect, primary screen, measles RdRp inhibitor project, single point, MLSMR library, absorbance; Measles virus-infected cells, CPE protection; protection (pct of control), % at 4 µM; hit rate 1.5% among 140,000; AID 841, 2007; in the data active means protection mostly above about 24%, no sharp cut-off; inactive means mostly below about 26%
WT yeast gro inh = growth inhibition of WT strain, primary screen, mitochondrial fusion inhibitor project, WT and mutant strains, chemical genetic. mitochondrial fusion phenotypic screen. inhibition, % at 10 µM. hit rate 2.1% among 190,000; in the data active means inhibition above about 58%; tested in S. cerevisiae
BB579 growth dn = growth inhibitors of yeast BB579 in restrictive medium, primary screen, yeast lifespan-shortening project, S. cerevisiae. OD615, 48 h. inhibition, % at 10 µM. hit rate 0.51% among 140,000. AID 804, 2007;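 active means inhibition above a set limit, 3 SD over the mean compound inhibition, cut at about 44% in these data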
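test system = yeast BB579 (DeaD) | buffer or medium = restrictive CSMM-D medium | doses = single compound dose of 10 µM, 0.25% DMSO final | times = 4 h preincubation and 48 h exposure at 30 °C | technique = culture absorbance at 615 nm | benchmarks = amphotericin B 10 µg/mL, positive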
Numbers stand for hits; – = inactive; · = no result shown. This is a sample that favours compounds with a hit; in the whole collection about 6.1% have one here.

SMILES	Yeast lifespan up	hDAT+cocaine	RAM inhibit	Measles CPE	WT yeast gro inh	BB579 growth dn
CCOC(=O)C1=C(C)N(c2ccc(C)c(C)c2)C(=O)/C1=C\c1ccco1	–	–	11	–	–	–
O=C(NC(=S)Nc1ccc(S(=O)(=O)Nc2nccs2)cc1)c1ccc(F)c(F)c1	–	·	–	29.6	–	–
O=C(NC12CC3CC(CC(C3)C1)C2)c1ccc(S(=O)(=O)N2CCOCC2)cc1	–	2.5	–	–	–	–
CCOC(=O)C(O)(CC(=O)c1ccc(OC)cc1)C(F)(F)F (stereo unspecified)	·	-8.8	–	–	–	–
CCOC(=O)CN(C(=O)CSc1nnc(CNc2ccc(F)cc2)o1)c1ccccc1	–	–	–	–	–	–
Cn1nc(C(F)(F)F)c2cc(NC(=O)OCc3ccc(F)cc3)sc21	–	–	–	–	79	–
O=[N+]([O-])c1ccc(N2CCCC2)cc1NC(c1ccccc1)c1ccccc1	–	–	–	–	–	–
COc1ccc(-c2nc(-c3ccccc3)[nH]c(=O)c2C#N)cc1	–	–	–	–	80	–
CCCCN1C2CCCC1CC(NC(=O)C1CCCCC1)C2 (stereo unspecified)	·	–	–	–	–	–
CN(C(=O)COC(=O)c1ccc2c(=O)n3c(nc2c1)CCC3)c1ccccc1	–	·	–	–	–	–
CCn1ncc(/C=N\NC(=O)Cc2ccc([N+](=O)[O-])cc2)c1C	–	·	–	46	–	–
Cc1nn2cc(-c3ccc(Cl)cc3)cnc2c1Cl	·	·	–	·	–	·
COc1cccc(-c2ccc(-c3noc(-c4cccs4)n3)c(OC)n2)c1	–	–	–	–	–	–
CCCCNC(=O)c1ccc2c(=O)n(CCCOCC)c(=S)[nH]c2c1	–	–	–	–	–	–
O=Cc1cccn1-c1ncc(Br)cn1	·	·	–	·	–	·
Cn1c(/C=C/c2ccc([N+](=O)[O-])o2)nc2ccccc2c1=O	–	–	–	–	–	82
CC1OC(Oc2ccc3ccc(=O)oc3c2-c2c(O)ccc3cc(Oc4ccc5ccc(=O)oc5c4)c(=O)oc23)C(O)C(O)C1O (stereo unspecified)	–	–	–	–	–	–
c1ccc(-c2nnc(CN3CCN(C(c4ccccc4)c4ccccc4)CC3)o2)cc1	·	–	–	·	–	·
COc1ccc(N(CC(=O)N2CCN(C)CC2)S(C)(=O)=O)cc1OC	–	–	–	50.5	–	–
COc1ccccc1CN1CC(C(=O)NCc2cccnc2)CC1=O (stereo unspecified)	–	–	–	–	–	–
O=[N+]([O-])c1ccc(N2CCN(c3ccccc3O)CC2)c(Cl)c1	–	·	–	–	–	–
COc1ccc(-c2noc(CN3C(=O)c4ccccc4C3=O)n2)cc1	–	–	–	37	–	–
O=c1nc(/C=C/c2cc([N+](=O)[O-])ccc2Cl)cc(C(F)(F)F)[nH]1	–	–	–	55.5	–	–
O=C(c1ccc(Cl)cc1)C1CCN(C(=O)C2CC2)CC1	–	–	–	–	–	–
CC(=O)C(Sc1ncnc2sc3c(c12)CCCC3)C(C)=O	·	·	–	·	75.9	·
SMILES	Yeast lifespan up	hDAT+cocaine	RAM inhibit	Measles CPE	WT yeast gro inh	BB579 growth dn
CCOC(=O)c1c(-c2ccc(C)o2)csc1NC(=O)CSc1nnnn1-c1ccccc1	–	–	8.6	–	–	–
CC(C)OC(=O)CCNc1n[nH]c(=O)[nH]c1=O	–	–	–	–	–	–
CCOC(=O)c1c(-c2ccccc2)nnn1-c1nc(OCC)nc(N2CCCCC2)n1	–	1.8	–	–	–	–
CC(C)NC(=O)CC(c1ccccc1)c1cc(Br)ccc1O (stereo unspecified)	–	–	–	–	–	–
COc1ccc(/C=N\NC(=O)c2ccc(Cn3cc(Br)c([N+](=O)[O-])n3)o2)c(OC)c1C	·	·	–	·	–	·
Cc1cc(NC(=O)COC(=O)C2CCC2)no1	·	·	–	·	–	·
COc1ccc(/C=C2\CC/C(=C\c3ccc(OC)c(OC)c3)C2=O)cc1OC	–	·	11.2	–	–	–
CC(C)N(Cc1nc(-c2ccccc2)no1)C(=O)CCCN1C(=O)c2ccccc2C1=O	–	2.4	–	–	–	–
COc1ccc2c(c1)C=C(C(=O)NCc1ccc(Cl)cc1)CO2	–	–	–	–	68	–
Cc1cc(S(=O)(=O)N(Cc2ccccc2)Cc2ccc(N(C)C)cc2)ccc1-n1cnnn1	–	–	–	–	–	–
O=C(NC1=NCCS1)C1Cc2ccccc2CN1C(=O)c1ccccc1 (stereo unspecified)	–	–	–	29	–	–
